These results are taken from ChEMBL document CHEMBL1139138, “Pyrrolidine-constrained phenethylamines: The design of potent, selective, and pharmacologically efficacious dipeptidyl peptidase IV (DPP4) inhibitors from a lead-like screening hit” (Bioorg Med Chem Lett, 2007).

The target in one data set is T1, Prolyl endopeptidase (Homo sapiens, UniProt P48147).
T1 sequence (P48147 whole entry): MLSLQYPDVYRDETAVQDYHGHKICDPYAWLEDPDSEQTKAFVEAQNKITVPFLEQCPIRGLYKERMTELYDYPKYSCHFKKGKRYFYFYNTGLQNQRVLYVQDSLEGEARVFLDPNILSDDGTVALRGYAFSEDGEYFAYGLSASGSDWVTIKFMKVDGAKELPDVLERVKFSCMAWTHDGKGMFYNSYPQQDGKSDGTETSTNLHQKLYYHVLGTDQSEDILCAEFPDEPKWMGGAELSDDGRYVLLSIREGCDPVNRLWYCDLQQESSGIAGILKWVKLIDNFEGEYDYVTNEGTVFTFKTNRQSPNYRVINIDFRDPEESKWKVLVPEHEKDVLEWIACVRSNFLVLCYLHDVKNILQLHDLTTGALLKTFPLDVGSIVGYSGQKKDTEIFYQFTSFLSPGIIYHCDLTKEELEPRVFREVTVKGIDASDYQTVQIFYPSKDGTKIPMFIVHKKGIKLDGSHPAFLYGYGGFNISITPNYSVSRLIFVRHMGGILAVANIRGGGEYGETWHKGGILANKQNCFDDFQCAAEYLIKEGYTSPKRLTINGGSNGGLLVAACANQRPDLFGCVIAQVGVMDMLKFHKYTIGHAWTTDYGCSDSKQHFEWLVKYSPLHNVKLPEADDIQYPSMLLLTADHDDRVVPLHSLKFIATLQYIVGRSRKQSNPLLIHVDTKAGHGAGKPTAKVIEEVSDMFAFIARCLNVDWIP
The data set can be described thus: Inhibition of human POP.

A short description of data set [1]: Plasma clearance in dog at 2.5 mg/kg, po. More on the design: dose 2.5 mg/kg, route oral. Type of data set: ADME, organism-based, Canis lupus familiaris. The method, boiled down: (§1)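 Pharmacokinetics in rat dosed at 5 mg/kg and in dog and monkey dosed at 2.5 mg/kg. Cmax, t1/2 (terminal) and AUC were taken from oral dosing. F is oral bioavailability. Vss is volume of distribution at steady state.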

A short description of data set [2]: Cmax in dog at 2.5 mg/kg, po. The note with it: in vivo. Type of data set: ADME, organism-based, Canis lupus familiaris. More on the design: dose 2.5 mg/kg, route oral. The method, boiled down: as §1
Data set [3] is described as follows: Half life in Sprague-Dawley rat at 5 mg/kg, po. More on the design: dose 5 mg/kg, route oral. The note with it: in vivo. The format is ADME, organism-based. Put shortly:
as §1

Data set [4] in a line: Half life in rat liver microsome. Type of data set: ADME. To be noted: liver microsomes. The method, boiled down: (§2)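 Stability on incubation with rat or human liver microsomes, expressed as half-life.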
Data set [5] in a line: Oral bioavailability in Sprague-Dawley rat at 5 mg/kg, po. Type of data set: ADME, organism-based. The note with it: in vivo. The method, boiled down:
as §1

Data set [6] is described as follows: Plasma concentration in ZDF rat at 1 mg/kg after 240 mins. The format is ADME, organism-based. On the set-up: dose 1 mg/kg. Put shortly: (§3)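 Female ZDF rats, 10 weeks old, fasted overnight and dosed orally at 1 mg/kg four hours before feeding (t = 0). Plasma drug concentration and the matching plasma DPP4 inhibition were determined at t = 0 and t = 240 min.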

In a further data set the target is T2, Prolyl endopeptidase FAP (Homo sapiens, UniProt Q12884).
T2 sequence (Q12884 whole entry): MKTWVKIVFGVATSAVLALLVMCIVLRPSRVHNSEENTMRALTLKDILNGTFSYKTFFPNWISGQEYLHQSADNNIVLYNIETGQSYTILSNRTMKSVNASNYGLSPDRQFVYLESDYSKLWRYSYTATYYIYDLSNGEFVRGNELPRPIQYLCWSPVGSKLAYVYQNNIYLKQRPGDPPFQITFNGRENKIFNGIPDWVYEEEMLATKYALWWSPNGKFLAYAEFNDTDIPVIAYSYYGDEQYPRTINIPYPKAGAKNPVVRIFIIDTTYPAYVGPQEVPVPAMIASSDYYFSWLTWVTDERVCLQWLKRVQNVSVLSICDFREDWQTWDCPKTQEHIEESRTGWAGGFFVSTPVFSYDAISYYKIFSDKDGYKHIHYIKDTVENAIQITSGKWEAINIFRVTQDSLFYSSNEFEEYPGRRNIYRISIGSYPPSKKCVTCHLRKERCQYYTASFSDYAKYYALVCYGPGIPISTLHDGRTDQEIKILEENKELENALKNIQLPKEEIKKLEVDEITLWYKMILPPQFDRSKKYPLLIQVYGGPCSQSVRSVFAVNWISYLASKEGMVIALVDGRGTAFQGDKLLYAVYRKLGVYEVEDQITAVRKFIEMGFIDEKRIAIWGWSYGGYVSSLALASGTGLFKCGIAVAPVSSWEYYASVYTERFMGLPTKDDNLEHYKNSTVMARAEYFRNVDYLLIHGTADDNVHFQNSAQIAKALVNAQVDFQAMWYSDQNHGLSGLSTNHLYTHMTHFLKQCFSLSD
Nature of the data set: Inhibition of human FAPalpha.

The nature of data set [7]: Half life in dog at 2.5 mg/kg, po. More on the design: dose 2.5 mg/kg, route oral. The note with it: in vivo. Type of data set: ADME, organism-based, Canis lupus familiaris. The method, boiled down: as §1
Data set [8] relates to Rattus norvegicus. Nature of the data set: Volume of distribution at steady state in Sprague-Dawley rat at 5 mg/kg, po. More on the design: dose 5 mg/kg, route oral. To be noted: in vivo. Type of data set: ADME, organism-based. The method, boiled down:
as §1

The next data set has as its target Cytochrome P450 2C9 (Homo sapiens, UniProt P11712). The data set can be described thus: Inhibition of CYP2C9. The format is ADME.
A short description of data set [9]: Plasma clearance in Sprague-Dawley rat at 5 mg/kg, po. The format is ADME, organism-based. On the set-up: dose 5 mg/kg, route oral. The method, boiled down: as §1
Data set [10] has as its system Rattus norvegicus. The data set can be described thus: AUC in Sprague-Dawley rat at 5 mg/kg, po. To be noted: in vivo. Type of data set: ADME, organism-based, Plasma. More on the design: dose 5 mg/kg, route oral. Put shortly: as §1
Data set [11] is described as follows: Cmax in Sprague-Dawley rat at 5 mg/kg, po. Type of data set: ADME, organism-based. On the set-up: dose 5 mg/kg, route oral. To be noted: in vivo. The method, boiled down: as §1
Data set [12] in a line: Oral bioavailability in dog at 2.5 mg/kg, po. Type of data set: ADME, organism-based, Canis lupus familiaris. To be noted: in vivo. The method, boiled down:
as §1

The test system of data set [13] is Rattus norvegicus. The data set can be described thus: Reduction of glucose level in ZDF rat at 0.3 mg/kg, po by […]. Type of data set: functional. On the set-up: scale not given: the % may be the effect or the level left. The method, boiled down:
(§4)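 Female Zucker diabetic fatty rats, 10 weeks old, fasted overnight (n = 10/group). They were dosed orally with vehicle or inhibitor at 0.3, 1 or 3 mg/kg at t = −240 min and allowed to feed at t = 0. Blood glucose lowering was measured relative to vehicle.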

A short description of data set [14]: Half life in human liver microsome. Type of data set: ADME. The note with it: liver microsomes. The method, boiled down: as §2
A further data set addresses Cytochrome P450 3A4 (Homo sapiens, UniProt P08684). The data set can be described thus: Inhibition of CYP3A4. The format is ADME.
For data set [15], the system named is Rattus norvegicus. The data set can be described thus: Reduction of glucose level in ZDF rat at 3 mg/kg, po […]. Type of data set: functional. More on the design: scale not given: the % may be the effect or the level left. The method, boiled down: as §4
Another data set concerns the target Cytochrome P450 2D6 (Homo sapiens, UniProt P10635). The data set can be described thus: Inhibition of CYP2D6. Type of data set: ADME.
Another data set concerns Canis familiaris. Nature of the data set: AUC in dog at 2.5 mg/kg, po. The format is ADME, organism-based, Canis lupus familiaris, Plasma. On the set-up: dose 2.5 mg/kg, route oral. To be noted: in vivo. The method, boiled down: as §1
In data set [16] the test system is Rattus norvegicus. The data set can be described thus: Inhibition of DPP4 in ZDF rat at 1 mg/kg after 240 mins. Type of data set: functional. The note with it: 4 h. The method, boiled down:
as §3

Data set [17] relates to Rattus norvegicus. The data set can be described thus: Reduction of glucose level in ZDF rat at 1 mg/kg, po […]. The format is functional. More on the design: scale not given: the % may be the effect or the level left. The method, boiled down: as §4

Sequence of Cytochrome P450 2C9 (P11712 whole entry): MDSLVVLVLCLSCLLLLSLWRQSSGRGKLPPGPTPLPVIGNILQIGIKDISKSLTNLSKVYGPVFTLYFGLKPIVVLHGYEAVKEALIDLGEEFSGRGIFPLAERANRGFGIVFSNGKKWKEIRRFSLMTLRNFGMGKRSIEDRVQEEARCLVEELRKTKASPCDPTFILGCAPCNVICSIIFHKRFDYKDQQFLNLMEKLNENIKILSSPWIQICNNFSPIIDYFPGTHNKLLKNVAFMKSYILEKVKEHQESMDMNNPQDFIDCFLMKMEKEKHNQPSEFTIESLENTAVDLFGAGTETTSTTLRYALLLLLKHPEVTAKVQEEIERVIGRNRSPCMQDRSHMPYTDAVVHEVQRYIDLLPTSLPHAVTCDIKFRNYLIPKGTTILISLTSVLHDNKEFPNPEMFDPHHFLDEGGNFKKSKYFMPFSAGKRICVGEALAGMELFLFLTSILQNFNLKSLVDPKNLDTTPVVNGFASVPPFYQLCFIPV
Sequence of Cytochrome P450 2D6 (P10635 whole entry): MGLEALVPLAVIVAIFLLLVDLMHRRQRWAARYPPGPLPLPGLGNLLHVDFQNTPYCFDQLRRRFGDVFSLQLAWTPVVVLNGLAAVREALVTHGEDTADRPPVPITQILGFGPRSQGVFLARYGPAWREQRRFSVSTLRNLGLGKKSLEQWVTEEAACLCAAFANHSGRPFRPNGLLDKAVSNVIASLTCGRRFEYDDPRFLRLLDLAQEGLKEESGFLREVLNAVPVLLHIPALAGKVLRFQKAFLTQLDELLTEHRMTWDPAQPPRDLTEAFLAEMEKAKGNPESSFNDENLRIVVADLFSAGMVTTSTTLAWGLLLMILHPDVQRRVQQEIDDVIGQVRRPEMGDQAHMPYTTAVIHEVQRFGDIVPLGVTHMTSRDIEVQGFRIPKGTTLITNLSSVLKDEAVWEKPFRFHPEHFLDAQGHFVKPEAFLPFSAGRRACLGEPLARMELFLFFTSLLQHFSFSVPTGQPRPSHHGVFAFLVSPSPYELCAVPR
Sequence of Cytochrome P450 3A4 (P08684 whole entry): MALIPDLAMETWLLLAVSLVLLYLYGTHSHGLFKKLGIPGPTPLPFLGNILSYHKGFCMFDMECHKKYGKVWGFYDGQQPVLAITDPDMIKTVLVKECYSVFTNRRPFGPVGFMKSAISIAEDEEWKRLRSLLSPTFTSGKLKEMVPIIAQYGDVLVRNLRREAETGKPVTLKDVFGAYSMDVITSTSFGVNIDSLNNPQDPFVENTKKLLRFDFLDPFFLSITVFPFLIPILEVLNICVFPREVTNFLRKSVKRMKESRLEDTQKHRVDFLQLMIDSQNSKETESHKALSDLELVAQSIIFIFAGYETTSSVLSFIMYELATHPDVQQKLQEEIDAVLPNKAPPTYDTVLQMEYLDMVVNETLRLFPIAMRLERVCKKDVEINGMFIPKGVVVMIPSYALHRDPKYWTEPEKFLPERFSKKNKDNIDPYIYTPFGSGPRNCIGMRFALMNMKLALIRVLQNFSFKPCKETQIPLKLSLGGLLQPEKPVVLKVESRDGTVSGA

Consider `CS(=O)(=O)c1cccc(-c2ncnc(N3CC(N)C(c4cc(F)c(F)cc4F)C3)n2)c1` (stereo not drawn), for which the Ki on Prolyl endopeptidase and on Prolyl endopeptidase FAP was over 30 µM throughout. For the same compound, the CL/F is 3.5 mL/min/kg in data set [1] and 2.5 mL/min/kg in data set [9]. The Cmax in data set [2] amounted to 691 ng/mL; in data set [11], 1970 ng/mL. Further, the half-life is 5.5 h in data set [3], over 3 h in [4], 14.9 h in data set [7] and over 3 h in data set [14]. The bioavailability in data set [5] is 74%; in data set [12], 100%. The concentration at 4 h in data set [6] was 373 ng/mL. Also, in the data set with Rattus norvegicus [8], the Vdss came out at 1.15 L/kg. For the same compound, the IC50 at Cytochrome P450 2C9, against Cytochrome P450 3A4 and against Cytochrome P450 2D6 was over 10 µM in each case. The AUC in the data set on Rattus norvegicus [10] is 24400 ng·h/mL; in the data set on Canis familiaris, 12200 ng·h/mL. For the same compound, the Activity with Rattus norvegicus [13] is given as -32%; in the data set with Rattus norvegicus [15] it was -37%; with Rattus norvegicus [17], -39%. The same compound gave an inhibition in vivo at 1 mg/kg in the data set with Rattus norvegicus [16] of over 98%.
